Laboratory results published in ChEMBL document CHEMBL3526053, “Species-dependent uptake of glycylsarcosine but not oseltamivir in Pichia pastoris expressing the rat, mouse, and human intestinal peptide transporter PEPT1” (Drug Metab Dispos, 2012).

Tests used:
Assay type in all cases: ADME
[1] = biological target: T1, PEPT1 (Rattus norvegicus, UniProt P51574); assay: Drug uptake in Pichia pastoris GS115 expressing rat recombinant PEPT1 at 5 uM after 30s by dual-channel liquid scintillation counting analysis relative to vector control; conditions: read-out: FC
T1 sequence (P51574 whole entry): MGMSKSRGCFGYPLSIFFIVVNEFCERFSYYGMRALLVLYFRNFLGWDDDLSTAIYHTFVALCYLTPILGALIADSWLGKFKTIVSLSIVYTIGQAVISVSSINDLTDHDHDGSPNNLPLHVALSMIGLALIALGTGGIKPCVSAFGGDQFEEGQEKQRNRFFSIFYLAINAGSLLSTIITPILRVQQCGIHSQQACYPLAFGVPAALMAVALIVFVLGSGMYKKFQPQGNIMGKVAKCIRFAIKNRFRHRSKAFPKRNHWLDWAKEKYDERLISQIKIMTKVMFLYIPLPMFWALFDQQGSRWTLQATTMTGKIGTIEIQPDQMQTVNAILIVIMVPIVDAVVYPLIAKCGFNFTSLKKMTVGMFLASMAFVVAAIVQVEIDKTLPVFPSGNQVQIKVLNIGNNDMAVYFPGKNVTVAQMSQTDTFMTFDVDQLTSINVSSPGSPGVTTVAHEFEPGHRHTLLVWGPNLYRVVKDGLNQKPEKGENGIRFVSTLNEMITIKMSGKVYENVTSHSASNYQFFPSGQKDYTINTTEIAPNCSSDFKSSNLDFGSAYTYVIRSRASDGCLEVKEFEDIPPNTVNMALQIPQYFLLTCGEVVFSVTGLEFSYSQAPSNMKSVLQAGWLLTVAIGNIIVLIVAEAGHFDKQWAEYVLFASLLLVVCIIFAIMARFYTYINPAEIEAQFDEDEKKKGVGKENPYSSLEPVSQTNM
Procedure, shortened: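 Rat PEPT1 and vector-only (pPIC3.5K) GS115 yeast, methanol-induced 20-24 hr. Cells were washed and concentrated tenfold in 100 mM phosphate buffer pH 6.5. [3H]GlySar or [14C]oseltamivir final 5.0 µM, 24°C, 30 sec and 5 min. Nonspecific binding was measured at 0°C and zero time. Uptake is given as pmol/OD600 by scintillation counting. Mean ± SE, n=6.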

[2] = biological target: T2, Solute carrier family 15 member 1 (Mus musculus, UniProt Q9JIP7); assay: Drug uptake in Pichia pastoris GS115 expressing mouse recombinant PEPT1 at 5 uM after 30s by dual-channel liquid scintillation counting analysis in presence of cephradine relative to control; conditions: 0.5 min
T2 sequence (Q9JIP7 whole entry): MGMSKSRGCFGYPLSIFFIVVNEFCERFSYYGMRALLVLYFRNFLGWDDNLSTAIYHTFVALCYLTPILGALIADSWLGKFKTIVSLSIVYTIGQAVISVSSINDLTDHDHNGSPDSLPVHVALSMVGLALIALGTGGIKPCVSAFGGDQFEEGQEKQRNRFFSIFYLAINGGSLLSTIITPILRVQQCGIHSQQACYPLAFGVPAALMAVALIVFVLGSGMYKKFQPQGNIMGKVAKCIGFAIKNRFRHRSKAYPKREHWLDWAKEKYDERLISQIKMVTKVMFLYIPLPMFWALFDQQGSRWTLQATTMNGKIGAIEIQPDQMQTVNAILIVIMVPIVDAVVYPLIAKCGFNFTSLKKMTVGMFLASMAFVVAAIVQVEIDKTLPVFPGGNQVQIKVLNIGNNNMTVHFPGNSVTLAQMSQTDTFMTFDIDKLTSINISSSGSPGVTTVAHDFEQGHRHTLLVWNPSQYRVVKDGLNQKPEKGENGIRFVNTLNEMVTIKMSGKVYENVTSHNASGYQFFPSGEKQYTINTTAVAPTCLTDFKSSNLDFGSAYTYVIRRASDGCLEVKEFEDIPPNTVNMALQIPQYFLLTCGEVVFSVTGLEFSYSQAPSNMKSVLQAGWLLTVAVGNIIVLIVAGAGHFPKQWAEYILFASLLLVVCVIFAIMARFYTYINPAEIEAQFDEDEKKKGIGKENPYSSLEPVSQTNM
Procedure, shortened: (§1)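 [3H]GlySar 5.0 µM final, 30-s uptake at 24°C in 100 mM potassium phosphate pH 6.5, with or without a potential inhibitor at 10 mM. Cells are methanol-induced transformants. Values are vector-subtracted and expressed as percent of buffer control. Mean ± SE (n=3). ANOVA with Dunnett's test.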

[3] = biological target: T3, Solute carrier family 15 member 1 (Homo sapiens, UniProt P46059); assay: Drug uptake in Pichia pastoris GS115 expressing human recombinant PEPT1 at 5 uM after 30s by dual-channel liquid scintillation counting analysis in presence of GlyPro relative to control; conditions: 0.5 min; procedure, shortened: as §1
T3 sequence (P46059 whole entry): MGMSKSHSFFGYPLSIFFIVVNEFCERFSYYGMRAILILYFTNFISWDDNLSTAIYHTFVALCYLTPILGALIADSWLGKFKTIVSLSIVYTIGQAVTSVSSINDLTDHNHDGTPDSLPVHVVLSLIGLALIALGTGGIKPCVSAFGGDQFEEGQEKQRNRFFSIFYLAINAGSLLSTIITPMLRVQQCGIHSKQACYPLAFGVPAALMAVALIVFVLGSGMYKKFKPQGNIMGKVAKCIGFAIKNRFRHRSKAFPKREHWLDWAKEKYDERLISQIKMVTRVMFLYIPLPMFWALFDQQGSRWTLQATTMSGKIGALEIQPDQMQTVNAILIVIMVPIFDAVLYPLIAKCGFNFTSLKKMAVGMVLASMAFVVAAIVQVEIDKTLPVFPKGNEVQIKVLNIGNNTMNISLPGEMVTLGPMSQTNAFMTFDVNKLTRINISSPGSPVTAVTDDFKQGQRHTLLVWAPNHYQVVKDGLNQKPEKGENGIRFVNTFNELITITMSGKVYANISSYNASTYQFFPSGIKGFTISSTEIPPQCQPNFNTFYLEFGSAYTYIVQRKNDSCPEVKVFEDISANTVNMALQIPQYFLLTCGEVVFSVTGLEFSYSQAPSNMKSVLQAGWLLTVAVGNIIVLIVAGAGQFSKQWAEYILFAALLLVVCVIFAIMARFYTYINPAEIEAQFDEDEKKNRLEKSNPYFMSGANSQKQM

[4] = biological target: T3, Solute carrier family 15 member 1; assay: Drug uptake in Pichia pastoris GS115 expressing human recombinant PEPT1 at 5 uM after 30s by dual-channel liquid scintillation counting analysis in presence of cefadroxil relative to control; conditions: 0.5 min; procedure, shortened: as §1
[5] = biological target: T2, Solute carrier family 15 member 1; assay: Drug uptake in Pichia pastoris GS115 expressing mouse recombinant PEPT1 at 5 uM after 30s by dual-channel liquid scintillation counting analysis in presence of L-histidine relative to control; conditions: 0.5 min; procedure, shortened: as §1
[6] = biological target: T3, Solute carrier family 15 member 1; assay: Drug uptake in Pichia pastoris GS115 expressing human recombinant PEPT1 at 5 uM after 30s by dual-channel liquid scintillation counting analysis in presence of SITS relative to control; conditions: 0.5 min; procedure, shortened: as §1

- uptake ratio at 0.5 min, 5 µM [1]: 136
- Drug uptake [2]: 9.8%
- Drug uptake [3]: 3.9%
- Drug uptake [4]: 6.4%
- Drug uptake [5]: 103%
- Drug uptake [6]: 127%
Structure (SMILES): [3H]C(C(=O)O)N(C)C(=O)CN (stereo unspecified)
